From ChEMBL document CHEMBL1123702, “Functionalized DL-amino acid derivatives. Potent new agents for the treatment of epilepsy” (J Med Chem, 1987)
Non-standard residues stand in square brackets, D forms with d. Residues, ends and D or L forms follow the SMILES beside them. ξ: configuration not given here. *: point of attachment. NHBn = c1ccc(CN*)cc1; ξA = CC(N)C(=O)O

What was measured:
Mus musculus [1] = experiment: Anticonvulsant against s.c. Metrazol-induced convulsions after 30 min.; type: functional
Procedure, shortened: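 Mice (male Carworth Farms No. 1) got ip doses of 30, 100 or 300 mg/kg (600 mg/kg for one agent), checked at 0.5 h. Pentylenetetrazole 85 mg/kg as a 0.5% solution was injected sc in the posterior midline, then the animal was watched for 30 min. Protection means no threshold seizure (clonic spasms lasting ≥5 s). Single animals per dose; scored 0–4 by dose level.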

Mus musculus [2] = species on record: Mus musculus; experiment: Anticonvulsant against maximal electroshock induced convulsions after 30 min.; type: functional
Procedure, shortened: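 Male Carworth Farms No. 1 mice, test agent given ip at 30, 100 and 300 mg/kg (one agent also at 600 mg/kg); read at 0.5 h. Electroshock via electrodes, with a drop of 0.9% saline in the eye first. Protection is abolition of the hind-limb tonic extension. One mouse per dose. Scored 0–4 by the lowest dose with noticeable activity.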

Mus musculus [3] = species on record: Mus musculus; experiment: Anticonvulsant activity was determined by rotarod toxicity test (neurologic toxicity) at an interval of 0.5 h; type: organism-based; conditions: in vivo
Procedure, shortened: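 Phase I screen in male Carworth Farms No. 1 mice, ip at 30, 100 and 300 mg/kg, read at 0.5 h. Four mice per dose on a 1-in. knurled rod at 6 rpm; neurotoxicity is failure to remain on it for 1 min. Scored 0–4: 0 = none at 600 mg/kg, then 1–4 = activity at 600, 300, 100 or 30 mg/kg.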

Mus musculus [4] = species on record: Mus musculus; experiment: Anticonvulsant activity was determined by maximum-induced convulsions electroshock seizure test (Phase II Pharmacological Evaluation); type: functional
Mus musculus [5] = species on record: Mus musculus; experiment: Anticonvulsant activity was determined by maximum-induced convulsions electroshock seizure test (Phase IV Pharmacological Evaluation); type: functional
[6] = Neurologic toxicity activity was determined by rotarod toxicity test (Phase II Pharmacological Evaluation); type: organism-based; conditions: mouse, in vivo
[7] = Neurologic toxicity activity was determined by rotarod toxicity test (Phase IV Pharmacological Evaluation); type: organism-based; conditions: mouse, in vivo
[8] = Protectivity index is the ratio of TD50 /MES ED50 from Phase-II evaluation; type: functional
Procedure, shortened: (§1)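 MES protection: hind-limb tonic extension abolished; saline drop in eye before electrodes. sc Met: pentylenetetrazole 85 mg/kg as 0.5% solution sc in posterior midline, 30 min observation; protection: no clonic spasm episode of at least 5 s. Rotarod toxicity: falling off a 1-in. rod at 6 rpm within 1 min. PI = TD50/MES ED50.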

[9] = Protectivity index is the ratio of TD50 /MES ED50 from Phase-IV evaluation; type: functional
Procedure, shortened: (§2)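 MES protection: hind-limb tonic extension abolished. sc Met: pentylenetetrazole 85 mg/kg as 0.5% solution sc, 30 min observation; protection: no threshold clonic seizure of 5 s or more. Toxicity: failing to stay 1 min on a 6 rpm rod. PI = TD50/MES ED50.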

Mus musculus [10] = experiment: Anticonvulsant activity was determined by subcutaneous picrotoxin test (CD97=3.15 mg/kg) (Phase V Pharmacological Evaluation); type: functional; conditions: sc
Mus musculus [11] = experiment: Anticonvulsant activity was determined by subcutaneous pentylenetetrazole seizure test (Phase IV Pharmacological Evaluation); type: functional; conditions: sc; procedure, shortened: as §2
Mus musculus [12] = species on record: Mus musculus; experiment: Anticonvulsant activity was determined by maximum-induced convulsions electroshock seizure test (Phase III Pharmacological Evaluation); type: functional
Mus musculus [13] = experiment: Anticonvulsant activity was determined by subcutaneous bicuculline test (CD97=2.70 mg/kg) (Phase V Pharmacological Evaluation); type: functional; conditions: sc
Mus musculus [14] = experiment: Anticonvulsant activity was determined by subcutaneous Metrazol-induced convulsions seizure test (Phase II Pharmacological Evaluation); type: functional; conditions: sc; procedure, shortened: as §1
Mus musculus [15] = experiment: Anticonvulsant activity was determined by subcutaneous Metrazol-induced convulsions (sc MET)(Phase V Pharmacological Evaluation); type: functional
Procedure, shortened: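 Mice, normally eight per dose; Metrazol 85 mg/kg (CD97) as 0.5% solution sc in posterior midline. Animals isolated and observed 30 min; protection: no threshold seizure (a clonic spasm episode of at least 5 s).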

Mus musculus [16] = experiment: Anticonvulsant activity was determined by subcutaneous Metrazol-induced convulsions seizure test (Phase IV Pharmacological Evaluation); type: functional; conditions: sc; procedure, shortened: as §2

| SMILES | MET (Mus musculus [1]) | MES (Mus musculus [2]) | Toxicity (Mus musculus [3]) | other results |
| --- | --- | --- | --- | --- |
| CC(=O)NC(C)C(=O)NCC(=O)NCc1ccccc1 (stereo unspecified) (Ac-[ξA]-Gly-NHBn) | 0 | 0 | 0 |  |
| CC(=O)NC(C(=O)NCc1ccccc1)(c1ccccc1)c1ccccc1 | 0 | 0 | 0 |  |
| CC(=O)NC(C(=O)NCc1ccccc1)c1ccccc1 (stereo unspecified) | 0 | 4 | 2 | ED50 (Mus musculus [4]): 20.3 mg/kg; ED50 (Mus musculus [5]): 46.7 mg/kg; TD50 [6]: 96.9 mg/kg; TD50 [7]: 241 mg/kg; Protective Index [8]: 4.77; Protective Index [9]: 5.17 |
| CC(=O)NCC(=O)NCc1ccccc1 | 0 | 2 | 2 |  |
| CC(=O)NC(C)C(=O)NCc1ccccc1 (stereo unspecified) | 0 | 3 | 1 | ED50 (Mus musculus [10]): 134 mg/kg; ED50 (Mus musculus [11]): 266 mg/kg; ED50 (Mus musculus [4]): 76.5 mg/kg; ED50 (Mus musculus [12]): 123 mg/kg; ED50 (Mus musculus [13]): 205 mg/kg; Protective Index [8]: 5.93; Protective Index [9]: > 8.15 |
| COc1cccc(CNC(=O)C(C)NC(C)=O)c1 (stereo unspecified) | 0 | 2 | 0 |  |
| CC(=O)NCC(C)C(=O)NCc1ccccc1 (stereo unspecified) | 0 | 2 | 0 |  |
| CC(=O)NC(C(=O)NCc1ccccc1)C(C)C (stereo unspecified) | 0 | 2 | 0 |  |
| CC(=O)NC(C)C(=O)NCc1cccc(F)c1 (stereo unspecified) | 0 | 3 | 0 | ED50 (Mus musculus [4]): 77.4 mg/kg; ED50 (Mus musculus [14]): 142 mg/kg; Protective Index [8]: > 6.46 |
| CNC(=O)C(C)NC(C)=O (stereo unspecified) | 0 | 0 | 0 |  |
| CSCCC(NC(C)=O)C(=O)NCc1ccccc1 (stereo unspecified) | 0 | 2 | 0 |  |
| CC(=O)NCC(=O)NC(C)C(=O)NCc1ccccc1 (stereo unspecified) (Ac-Gly-[ξA]-NHBn) | 0 | 0 | 0 |  |
| CCC1(C)CC(=O)NC1=O (stereo unspecified) [ETHOSUXIMIDE] |  |  |  | ED50 (Mus musculus [10]): 243 mg/kg; ED50 (Mus musculus [15]): 130 mg/kg; ED50 (Mus musculus [14]): 130 mg/kg; ED50 (Mus musculus [16]): 192 mg/kg; ED50 (Mus musculus [13]): 459 mg/kg; TD50 [6]: 441 mg/kg; TD50 [7]: 879 mg/kg |
| CC(=O)NCCC(=O)NCc1ccccc1 | 0 | 0 | 0 |  |
| CC(C)C(=O)NC(C)C(=O)NCc1ccccc1 (stereo unspecified) | 0 | 0 | 0 |  |
| CC(=O)NC(Cc1ccccc1)C(=O)NCc1ccccc1 (stereo unspecified) | 0 | 0 | 0 |  |
| CCCC(CCC)C(=O)O [VALPROIC ACID] |  |  |  | ED50 (Mus musculus [10]): 387 mg/kg; ED50 (Mus musculus [4]): 272 mg/kg; ED50 (Mus musculus [5]): 665 mg/kg; ED50 (Mus musculus [15]): 149 mg/kg; ED50 (Mus musculus [14]): 149 mg/kg; ED50 (Mus musculus [16]): 388 mg/kg; ED50 (Mus musculus [13]): 360 mg/kg |
| CC(=O)NC(C)C(=O)NC(c1ccccc1)c1ccccc1 (stereo unspecified) | 0 | 0 | 0 |  |
| CC(NC(=O)C(C)(C)C)C(=O)NCc1ccccc1 (stereo unspecified) | 2 | 2 | 0 |  |
